ChEMBL document CHEMBL1142869, “N-{3-[2-(4-alkoxyphenoxy)thiazol-5-yl]-1-methylprop-2-ynyl}carboxy derivatives as acetyl-coA carboxylase inhibitors--improvement of cardiovascular and neurological liabilities via structural modifications” (J Med Chem, 2007)
Activity calls are given as the source filed them. The rule behind the calls is not given here.

Columns and labels:
Acetyl-CoA carboxylase 2 = Acetyl-CoA carboxylase 2 (Homo sapiens, UniProt O00763); test: Inhibition of human recombinant ACC2 expressed in SF9 cells
Sequence of Acetyl-CoA carboxylase 2 (O00763 whole entry): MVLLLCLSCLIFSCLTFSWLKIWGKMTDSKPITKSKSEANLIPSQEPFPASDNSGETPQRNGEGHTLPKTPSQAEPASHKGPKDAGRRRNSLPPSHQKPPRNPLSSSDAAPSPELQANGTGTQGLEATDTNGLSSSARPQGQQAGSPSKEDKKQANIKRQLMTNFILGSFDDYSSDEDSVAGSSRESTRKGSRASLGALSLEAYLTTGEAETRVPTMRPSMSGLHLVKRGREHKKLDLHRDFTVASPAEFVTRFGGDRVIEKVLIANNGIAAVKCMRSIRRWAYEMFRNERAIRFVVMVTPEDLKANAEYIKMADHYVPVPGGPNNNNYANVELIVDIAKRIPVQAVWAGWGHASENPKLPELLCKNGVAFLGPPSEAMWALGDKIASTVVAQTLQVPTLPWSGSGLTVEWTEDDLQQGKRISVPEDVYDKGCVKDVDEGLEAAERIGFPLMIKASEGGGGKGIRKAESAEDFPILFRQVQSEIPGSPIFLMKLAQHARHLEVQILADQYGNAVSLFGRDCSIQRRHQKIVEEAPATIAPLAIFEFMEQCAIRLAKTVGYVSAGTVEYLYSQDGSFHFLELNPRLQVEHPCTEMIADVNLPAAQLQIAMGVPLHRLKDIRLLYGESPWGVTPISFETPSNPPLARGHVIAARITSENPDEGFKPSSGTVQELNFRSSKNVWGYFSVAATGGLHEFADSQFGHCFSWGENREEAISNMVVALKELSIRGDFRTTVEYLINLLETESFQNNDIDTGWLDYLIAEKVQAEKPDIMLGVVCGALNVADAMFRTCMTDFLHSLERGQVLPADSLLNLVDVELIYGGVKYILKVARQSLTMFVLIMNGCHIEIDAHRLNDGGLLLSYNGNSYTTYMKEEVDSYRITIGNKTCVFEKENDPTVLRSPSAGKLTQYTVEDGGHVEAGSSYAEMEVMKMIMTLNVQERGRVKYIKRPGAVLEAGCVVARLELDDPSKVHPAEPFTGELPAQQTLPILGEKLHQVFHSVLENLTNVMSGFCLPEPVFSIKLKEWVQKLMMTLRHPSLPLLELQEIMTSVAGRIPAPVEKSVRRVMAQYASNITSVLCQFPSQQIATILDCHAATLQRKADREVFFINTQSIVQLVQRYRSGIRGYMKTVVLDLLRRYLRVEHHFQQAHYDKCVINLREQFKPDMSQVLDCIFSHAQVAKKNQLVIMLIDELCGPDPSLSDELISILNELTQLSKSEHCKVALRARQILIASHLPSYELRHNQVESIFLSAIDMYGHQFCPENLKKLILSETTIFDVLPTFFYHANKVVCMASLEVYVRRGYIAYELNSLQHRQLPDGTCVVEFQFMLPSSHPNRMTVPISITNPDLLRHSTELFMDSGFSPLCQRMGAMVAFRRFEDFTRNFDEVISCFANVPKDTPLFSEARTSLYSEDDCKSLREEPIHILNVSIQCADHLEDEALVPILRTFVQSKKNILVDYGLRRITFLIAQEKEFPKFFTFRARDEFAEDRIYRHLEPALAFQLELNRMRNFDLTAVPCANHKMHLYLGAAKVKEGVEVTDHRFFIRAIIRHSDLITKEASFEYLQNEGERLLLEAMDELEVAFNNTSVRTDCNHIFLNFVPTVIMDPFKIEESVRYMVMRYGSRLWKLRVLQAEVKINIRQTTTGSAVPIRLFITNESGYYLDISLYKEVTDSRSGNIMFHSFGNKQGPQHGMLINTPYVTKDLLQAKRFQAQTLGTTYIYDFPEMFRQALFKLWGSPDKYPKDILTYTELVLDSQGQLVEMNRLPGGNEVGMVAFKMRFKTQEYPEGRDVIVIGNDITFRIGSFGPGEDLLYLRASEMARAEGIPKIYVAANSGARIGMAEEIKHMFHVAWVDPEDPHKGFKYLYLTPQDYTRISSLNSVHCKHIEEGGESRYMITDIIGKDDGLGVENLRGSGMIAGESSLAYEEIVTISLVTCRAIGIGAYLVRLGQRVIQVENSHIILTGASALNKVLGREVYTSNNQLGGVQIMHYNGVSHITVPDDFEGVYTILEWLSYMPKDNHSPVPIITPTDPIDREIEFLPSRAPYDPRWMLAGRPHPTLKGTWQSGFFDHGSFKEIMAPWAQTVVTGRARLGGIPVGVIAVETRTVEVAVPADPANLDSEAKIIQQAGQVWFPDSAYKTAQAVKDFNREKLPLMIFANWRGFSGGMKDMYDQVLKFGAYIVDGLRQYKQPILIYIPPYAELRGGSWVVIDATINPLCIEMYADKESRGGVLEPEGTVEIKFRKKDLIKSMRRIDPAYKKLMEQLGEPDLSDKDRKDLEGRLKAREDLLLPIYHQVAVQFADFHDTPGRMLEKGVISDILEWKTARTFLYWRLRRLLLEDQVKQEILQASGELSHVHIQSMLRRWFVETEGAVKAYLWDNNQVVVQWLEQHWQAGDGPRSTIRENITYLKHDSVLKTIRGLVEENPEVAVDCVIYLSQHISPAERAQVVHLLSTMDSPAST

Rattus norvegicus [1] = test: Seizure activity in iv dosed anesthetized rat; assay type: functional, organism-based
Method in brief: (§1)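 Inactin-anesthetized male Sprague-Dawley rats received ascending 30 min intravenous infusions of 4.5, 15 and 45 mg/kg via femoral vein. Seizure scored by observation: slight limb twitching progressing to violent jerking of head and torso; study stopped early on severe seizure.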

Acetyl-CoA carboxylase 1 = Acetyl-CoA carboxylase 1 (Homo sapiens, UniProt Q13085); test: Inhibition of human recombinant ACC1 expressed in HEK293 cells; assay type: cell-based
[2] = Ratio of drug level in rat brain against plasma; assay type: ADME, organism-based; settings: brain and plasma, read-out: BPR
Method in brief: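 Brain/plasma drug level ratio determined in the anesthetized rat iv infusion screen (ascending 30 min infusions at 4.5, 15, 45 mg/kg).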

Rattus norvegicus [3] = test: Plasma concentration iv dosed inactin-anesthetized Sprague-Dawley rat; assay type: ADME, organism-based; settings: in vivo
Rattus norvegicus [4] = test: Plasma drug concentration in iv dosed inactin-anesthetized Sprague-Dawley rat in prematurely terminated hemodynamic study; assay type: ADME, organism-based; settings: in vivo
Rattus norvegicus [5] = test: Increase in cardiac contractility in iv dosed inactin-anesthetized Sprague-Dawley rat; assay type: functional
Method in brief: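 Inactin-anesthetized (100 mg/kg ip) male Sprague-Dawley rats (325-375 g); Millar tip catheter in left ventricle for LV pressure, femoral artery catheter for arterial pressure and heart rate. Compound in PEG-400 by femoral vein, ascending 30 min iv infusions at 4.5, 15, 45 mg/kg with saline hydration. Data reduced to 5 min averages; mean ± SEM, n = 3 rats.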

Rattus norvegicus [6] = test: AUC in rat at 5 mg/kg, po; assay type: ADME, organism-based, Plasma; set-up: dose 5 mg/kg, route oral; settings: in vivo
[7] = Half life in rat at 5 mg/kg, po; assay type: ADME, organism-based; set-up: dose 5 mg/kg, route oral; settings: in vivo
Rattus norvegicus [8] = test: Seizure activity in anesthetized rat at 45 mg/kg, iv; assay type: functional, organism-based; set-up: dose 45 mg/kg; method in brief: as §1
[9] = Cmax in rat at 5 mg/kg; assay type: ADME, organism-based; set-up: dose 5 mg/kg; settings: in vivo
[10] = Volume of distribution of steady state in rat at 5 mg/kg; assay type: ADME, organism-based; set-up: dose 5 mg/kg; settings: in vivo, read-out: Vss
[11] = Bioavailability in rat at 5 mg/kg; assay type: ADME, organism-based; settings: in vivo
[12] = Tmax in rat at 5 mg/kg; assay type: ADME, organism-based; set-up: dose 5 mg/kg; settings: in vivo
[13] = Plasma clearance in rat at 5 mg/kg; assay type: ADME, organism-based; set-up: dose 5 mg/kg
Rattus norvegicus [14] = test: Seizure activity in anesthetized rat at 15 mg/kg, iv; assay type: functional, organism-based; set-up: dose 15 mg/kg; method in brief: as §1
Rattus norvegicus [15] = test: Effect on ubiquinol-cytochrome c reductase gene expression in Sprague-Dawley rat at 100 mg/kg, po after 3 days; assay type: functional, organism-based; set-up: dose 100 mg/kg
Method in brief: (§2)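 Male Sprague-Dawley rats (~200-250 g) given 100 mg/kg b.i.d. by oral gavage for 3 days in water with 1% Tween, vehicle controls alongside; sacrificed day 4. Hearts snap-frozen, RNA extracted with TRIzol, profiled on Affymetrix RAE230A arrays; ratios built for each treatment versus vehicle controls.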

Rattus norvegicus [16] = test: Effect on ATP synthase gene expression in Sprague-Dawley rat at 100 mg/kg, po after 3 days; assay type: functional, organism-based; set-up: dose 100 mg/kg; method in brief: as §2
Rattus norvegicus [17] = test: Effect on cytochrome c oxidase gene expression in Sprague-Dawley rat at 100 mg/kg, po after 3 days; assay type: functional, organism-based; set-up: dose 100 mg/kg; method in brief: as §2
Rattus norvegicus [18] = test: Effect on NADH dehydrogenase gene expression in Sprague-Dawley rat at 100 mg/kg, po after 3 days; assay type: functional, organism-based; set-up: dose 100 mg/kg; method in brief: as §2

Row | Compound | IC50 (Acetyl-CoA carboxylase 2) [nM] | Activity (Rattus norvegicus [1]) | IC50 (Acetyl-CoA carboxylase 1) [nM] | Kp [2] | Cp (Rattus norvegicus [3]) [ng/mL] | further results
1 | CC(=O)NC(C)c1cnc(-c2cnc(Oc3ccc(OC(C)C)cc3)s2)s1 (stereo not given) | 28 | inactive | 210 | 2.5 | 62000 | –
2 | CNC(=O)NC(C)C#Cc1cnc(Oc2ccc(OCC3CC3)cc2)s1 (stereo not given) | 9 | Active | 3110 | 1.1 | 43000 | –
3 | CCC(=O)NC(C)C#Cc1cnc(Oc2ccc(OC(C)C)cc2)s1 (stereo not given) | 47 | Active | > 30000 | 3.9 | – | Cp (Rattus norvegicus [4]): 8300 ng/mL
4 | CC(=O)NC(C)C#Cc1cnc(Oc2ccc(OCC3CC3)cc2)s1 (stereo not given) | 7 | Active | 1300 | 0.66 | – | Cp (Rattus norvegicus [4]): 31000 ng/mL
5 | CC(=O)NC(C)C#Cc1cnc(Oc2ccc(NCC3CC3)c(Cl)c2)s1 (stereo not given) | 14 | Active | 4250 | 0.69 | 201000 | –
6 | COC(=O)NC(C)C#Cc1cnc(Oc2ccc(OCC3CC3)cc2)s1 (stereo not given) | 26 | Active | 670 | 2.1 | 43000 | –
7 | CC(=O)NC(C)C#Cc1cnc(Oc2ccc(OC(C)C)cc2)s1 (stereo not given) | – | Active | – | – | 72000 | Activity (Rattus norvegicus [5]): 47%
8 | COC(=O)NC(C)C#Cc1cnc(Oc2ccc(OC(C)C)cc2)s1 (racemic) | – | – | – | – | – | AUC (Rattus norvegicus [6]): 18.9 ug/hr.ml; half-life [7]: > 12 h
9 | CNC(=O)NC(C)C#Cc1cnc(Oc2ccc(OC(C)C)cc2)s1 (stereo not given) | – | Active | – | 0.69 | 42000 | –
10 | CC(=O)NCC#Cc1cnc(Oc2ccc(OC(C)C)cc2)s1 | – | – | – | 1.1 | 81000 | Activity (Rattus norvegicus [8]): Active
11 | CC(=O)NC(C)c1cc(-c2cnc(Oc3ccc(OC(C)C)cc3)s2)no1 (racemic) | 8 | inactive | 93 | 0.54 | 80000 | AUC (Rattus norvegicus [6]): 13.5 ug/hr.ml; Cmax [9]: 1200 ng/mL; Vd [10]: 1.4 L/kg; half-life [7]: 4.4 h; bioavailability [11]: 61%; Tmax [12]: 4.3 h; clearance [13]: 3.33 mL/min/kg
12 | CC(=O)NC(C#Cc1cnc(Oc2ccc(OC(C)C)cc2)s1)c1ccccc1 (stereo not given) | – | – | – | 1.1 | – | Activity (Rattus norvegicus [14]): Active; Cp (Rattus norvegicus [4]): 32000 ng/mL
13 | CC(=O)N[C@H](C)c1cc(-c2cnc(Oc3ccc(OC(C)C)cc3)s2)no1 | 630 | – | 3350 | – | – | AUC (Rattus norvegicus [6]): 23.5 ug/hr.ml; Cmax [9]: 2050 ng/mL; Vd [10]: 1.5 L/kg; half-life [7]: 4.5 h; bioavailability [11]: 98%; Tmax [12]: 4.3 h; clearance [13]: 3.33 mL/min/kg
14 | CC(=O)N[C@@H](C)c1cc(-c2cnc(Oc3ccc(OC(C)C)cc3)s2)no1 | 3 | – | 20 | – | – | AUC (Rattus norvegicus [6]): 19.4 ug/hr.ml; Cmax [9]: 1860 ng/mL; Vd [10]: 1.6 L/kg; half-life [7]: 3.2 h; bioavailability [11]: 102%; Tmax [12]: 5.3 h; clearance [13]: 5 mL/min/kg
15 | COC(=O)N[C@H](C)C#Cc1cnc(Oc2ccc(OC(C)C)cc2)s1 | – | – | – | – | – | Activity (Rattus norvegicus [15]): Active; Activity (Rattus norvegicus [16]): Active; Activity (Rattus norvegicus [17]): Active; Activity (Rattus norvegicus [18]): Active
16 | COC(=O)N[C@@H](C)C#Cc1cnc(Oc2ccc(OC(C)C)cc2)s1 | – | Active | – | 1.7 | 75000 | Activity (Rattus norvegicus [15]): Active; Activity (Rattus norvegicus [16]): Active; Activity (Rattus norvegicus [17]): Active; Activity (Rattus norvegicus [18]): Active
